Measurements from different studies.
Each line is one published result; the experiments were not run side by side.
Target: G protein-coupled receptor kinase 5 (GRK5, Homo sapiens, UniProt P34947)

| Structure (SMILES) | read-out | mode | technique | tested at | measurement | value |
| --- | --- | --- | --- | --- | --- | --- |
| CC(C)(C)c1nc(-c2cccc(NS(=O)(=O)c3c(F)cccc3F)c2F)c(-c2ccnc(N)n2)s1 | enzyme activity | inhibitor | radiometric | 1 µM | remaining activity | 85% |
| Cc1cnc(NC2CCOCC2)nc1-n1cnc(C(=O)NC(CN)c2cc(F)cc(Cl)c2)c1 (centres unmarked) | enzyme activity | inhibitor | radiometric | 1 µM | remaining activity | 96% |
| Cc1ccc(C(=O)NCc2ccsc2)cc1C#Cc1cn(C(C)C)c2ncnc(N)c12 | enzyme activity | inhibitor | – | 1 µM | activity vs control | 111% |
| N#CCCc1ccc2c(c1)-c1[nH]c3ccc([N+](=O)[O-])cc3c1CC(=O)N2 | cell-free assay | – | – | 0.5 µM | remaining signal | 103% |
| CC(C)(O)[C@H]1CC[C@H](Nc2ccc3ncc(-c4cccc(C(F)(F)F)c4)n3n2)CC1 | enzyme activity | inhibitor | – | 1 µM | remaining activity | 95.1% |
| CCCS(=O)(=O)Nc1ccc(F)c(C(=O)c2c[nH]c3ncc(-c4ccc(Cl)cc4)cc23)c1F | enzyme activity | inhibitor | – | 1 µM | inhibition | < 10% |
| CCCOc1ccc(OC)c(F)c1C(=O)c1ccc(C(=O)N[C@@H]2CNC[C@H]2NC(=O)c2ccc3[nH]ncc3c2)cc1 | enzyme activity | inhibitor | – | 10 µM | remaining activity | 114% |
| O=C1NC(=O)c2cc(Nc3ccc(F)cc3)c(Nc3ccc(F)cc3)cc21 | cell-free assay | – | – | 0.5 µM | remaining signal | 101% |
| COc1cc2ncnc(Nc3ccc(Oc4ccccc4)cc3C)c2cc1OC | enzyme activity | inhibitor | – | 1 µM | inhibition | -2% |
| CC(C)(C)c1nc2c(s1)c1nc(N)ncc1c1ccc(NS(=O)(=O)c3c(F)cccc3F)c(F)c12 | enzyme activity | inhibitor | radiometric | 1 µM | remaining activity | 84% |
| Cc1sc(C(=O)NC2COC2)cc1-n1cc(NC(=O)Nc2c(F)cccc2Cl)cn1 | enzyme activity | inhibitor | – | 10 µM | remaining activity | 113% |
| COc1cc2ncnc(Nc3ccc(Oc4ccccc4)c(C)c3C)c2cc1OC | enzyme activity | inhibitor | – | 1 µM | inhibition | 0% |
| CCN(CC)c1ccc(C2=NNC(=O)CC2C)cc1[N+](=O)[O-] (centres unmarked) | enzyme activity | inhibitor | – | 10 µM | remaining activity | 103% |
| Cc1ccc(Nc2nccc(N(C)c3ccc4c(C)n(C)nc4c3)n2)cc1S(N)(=O)=O | enzyme activity | inhibitor | – | 10 µM | inhibition | -10% |
| Cc1cc(NC(=O)c2cccc3cc(-c4cccc5[nH]nc(N)c45)ccc23)ccc1F | enzyme activity | inhibitor | – | 0.1 µM | activity vs control | 112% |
| COc1cc(Cl)c(C(=O)N[C@@H](CN[C@H]2CC[C@@H](N)CC2)Cc2ccc(C#N)cc2)cc1-c1ccc(CN[C@H](C)c2ccc(C)cc2)o1 | enzyme activity | inhibitor | – | 1 µM | remaining activity | 99% |
| CNC(=O)c1cc(Oc2ccc(NC(=O)Nc3ccc(Cl)c(C(F)(F)F)c3)cc2)ccn1 | enzyme activity | inhibitor | – | 0.3 µM | inhibition | 7% |
| CN1CC(Oc2cnc(C#N)cc2-c2ccn3nc(NC(=O)C4CC4)cc3c2)C1 | enzyme activity | inhibitor | – | 1 µM | inhibition | 3% |
| O=C(Nc1cnn(-c2csc(C(=O)NC3COC3)c2)c1)Nc1ccccc1Cl | enzyme activity | inhibitor | – | 5 µM | remaining activity | 98% |
| Cc1ccc(NC(=O)c2ccc(C)c(C(F)(F)F)c2)cc1C#Cc1nn(C2CCC(O)CC2)c2ncnc(N)c12 (centres unmarked) | cell-free assay | – | – | 10 µM | remaining signal | 99% |
